The text below walks through data of ChEMBL document CHEMBL1128539, “Novel antagonists of platelet-activating factor. 2. Synthesis and structure-activity relationships of potent and long-acting heterofused [1,5]benzodiazepine and [1,4]diazepine derivatives of 2-methyl-1-phenylimidazo[4,5-c]pyridine” (J Med Chem, 1995).

The term IC50 denotes the midpoint of a concentration-inhibition curve. A high value points to weaker potency in that assay.

The test system of data set [1] is Canis familiaris. In words: Duration of action in Conscious Dog at a dose of […] po. The format is ADME, organism-based, Canis lupus familiaris. Further details: dose 0.025 mg/kg, route oral. As to conditions: in vivo.
Data set [2] concerns Canis familiaris. Put plainly: Duration of action in Conscious Dog at a dose of 0.05 mg/kg po. The format is ADME, organism-based, Canis lupus familiaris. More on the design: dose 0.05 mg/kg, route oral. As to conditions: in vivo.
Data set [3] concerns Canis familiaris. Put plainly: Duration of action in Conscious Dog at a dose of 0.1 mg/kg po. The format is ADME, organism-based, Canis lupus familiaris. More on the design: dose 0.1 mg/kg, route oral. The conditions noted are these: in vivo.
Data set [4] relates to Canis familiaris. In words: Duration of action in Conscious Dog at a dose of 0.2 mg/kg po. The format is ADME, organism-based, Canis lupus familiaris. More on the design: dose 0.2 mg/kg, route oral. As to conditions: in vivo.
The test system of data set [5] is Canis familiaris. Put plainly: Duration of action in Conscious dog at a dose of 0.2 mg/kg po. More on the design: dose 0.2 mg/kg, route oral. As to conditions: in vivo. The data set is classed as ADME, organism-based, Canis lupus familiaris.
The test system of data set [6] is Canis familiaris. Put plainly: Duration of action in Conscious Dog at a dose of 0.075 mg/kg po. The format is ADME, organism-based, Canis lupus familiaris. More on the design: dose 0.075 mg/kg, route oral. The conditions noted are these: in vivo.
Data set [7] deals with Canis familiaris. In words: Duration of action in Conscious Dog at a dose of […] po. The format is ADME, organism-based, Canis lupus familiaris. As to conditions: in vivo.
The test system of data set [8] is Canis familiaris. In words: Duration of action in Conscious Dog at a dose of 0.3 mg/kg po. The format is ADME, organism-based, Canis lupus familiaris. More on the design: dose 0.3 mg/kg, route oral. As to conditions: in vivo.
Data set [9] has as its system Canis familiaris. Put plainly: Duration of action in Conscious Dog at a dose of 0.15 mg/kg po. The data set is classed as ADME, organism-based, Canis lupus familiaris. More on the design: dose 0.15 mg/kg, route oral. As to conditions: in vivo.
The subject of data set [10] is Canis familiaris. In words: Duration of action in Conscious Dog at a dose of 0.5 mg/kg po. The data set is classed as ADME, organism-based, Canis lupus familiaris. More on the design: dose 0.5 mg/kg, route oral. As to conditions: in vivo.
For data set [11], the target named is Platelet-activating factor receptor (Oryctolagus cuniculus). Put plainly: In vitro antagonist activity against platelet activating factor (PAF) receptor, using washed rabbit platelets.
Data set [12] deals with Canis familiaris. Put plainly: Duration of action in Conscious Dog at 0.1 mg/kg po. More on the design: dose 0.1 mg/kg, route oral. The conditions noted are these: in vivo. The format is ADME, organism-based, Canis lupus familiaris. Put shortly:
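Conscious dogs. Before dosing, each dog's minimum PAF concentration giving irreversible whole-blood aggregation was set (30–50 nM). Compound was given by gavage in minimal 0.01 M HCl. Blood drawn 2 h later was challenged ex vivo with 10× (or 30×) that PAF level. If uninhibited, a larger second dose was given and blood resampled 2 h later. If inhibited, sampling continued until predose aggregation returned.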

Consider `Cc1nc2cnccc2n1-c1ccc(C2=Nc3c(-c4cccnc4)nn(C)c3N(C)C(=O)C2)cc1`, for which the Duration of action in data set [1] was 9 h; in data set [2], greater than 10 h.
Consider `Cc1cc(C)c2c(n1)N(C)C(=O)CC(c1ccc(-n3c(C)nc4cnccc43)cc1)=N2`, for which the Duration of action in data set [3] worked out at 9 h.
As for `CCN(CC)C(=O)c1cnc2c(c1)N=C(c1ccc(-n3c(C)nc4cnccc43)cc1)CC(=O)N2C`, the Duration of action in data set [3] was determined as 4 h.
`Cc1nn(C)c2c1N=C(c1ccc(-n3c(C)nc4cnccc43)cc1)CC(=O)N2C`: the Duration of action in data set [4] was 4 h.
In turn, `Cc1nc2cnccc2n1-c1ccc(C2=Nc3c(-c4ccccc4)nn(C)c3N(C)C(=O)C2)cc1` returned a Duration of action in data set [3] greater than 8 h.
`Cc1nc2cnccc2n1-c1ccc(C2=Nc3cc(Cl)c(Cl)cc3-n3ccnc3C2)cc1` had a Duration of action in data set [5] of 7 h.
With `Cc1nc2cnccc2n1-c1ccc(C2=Nc3c(C4CCCCC4)nn(C)c3N(C)C(=O)C2)cc1`, the Duration of action in [1] is 0 h; in data set [6] it was 8 h.
As for `Cc1nc2cnccc2n1-c1ccc(C2=Nc3cc(C(=O)N4CCOCC4)cnc3N(C)C(=O)C2)cc1`, the Duration of action in data set [7] worked out at 2 h.
On to `CCOC(=O)C1=C(c2ccc(-n3c(C)nc4cnccc43)cc2)NC(C)=C(C(=O)Nc2ccccn2)C1c1ccccc1Cl` (centres undefined), for which, in [6], the Duration of action came to 8 h.
The molecule `Cc1nn(C)c2c1N=C(c1ccc(-n3c(C)nc4cnccc43)cc1)CC(=O)N2` yielded a Duration of action in [8] of 0 h.
For the molecule `Cc1cc(C)c2c(n1)NC(=O)CC(c1ccc(-n3c(C)nc4cnccc43)cc1)=N2`, the Duration of action in [9] is 0 h; in data set [10] it was less than 8 h.
Regarding `Cc1nc2cnccc2n1-c1ccc(C2=Nc3cc(Br)cnc3N(C)C(=O)C2)cc1`, in data set [4], the Duration of action was 4 h.
Take `Cc1nn(C)c2c1NC(=O)CC(c1ccc(-n3c(C)nc4cnccc43)cc1)=N2`: the Duration of action in data set [9] was 0 h; in data set [10], greater than 8 h.
In [11], `Cc1nnc2n1-c1sc3c(c1C(c1ccccc1Cl)=NC2)CC(C(=O)N1CCOCC1)C3` (centres undefined) [BEPAFANT] yielded an IC50 of 73 nM. Also, in data set [12], the Duration of action was 7 h.
